cardiac RTF act – increases calcium sensitivity of human cardiac regulated thin filaments | P19429+P45379 | IANBD-labeled TnC RTF fluorescence at EC20 calcium; 0% EC20 calcium, 100% full calcium | activation, % at 7.2 µM | 340,000 compounds, 0.24% hits | AID 493008;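 active = activation above the mean over all tested compounds plus 3 SD, cut at about 30% in these data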;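 also: rise in fluorescence read as greater calcium sensitivity of cardiac thin filaments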
ARNT-TACC3 inh – disrupts binding between human ARNT and TACC3. 390,000 compounds, 0.66% hits. AID 623870. inhibition, % at 9.99 µM. AlphaScreen His-ARNT PAS-B/GST-TACC3 binding, luminescence; TACC3 fragment carries E629A point mutation. Q9Y6A5;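 active = mean inhibition of replicates at least 50% and at least half of replicates each reaching 50%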;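 also: 0% = complete ARNT plus TACC3 wells and 100% = ARNT alone without TACC3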
RTF Ca sens inh – cardiac RTF calcium desensitization. P19429+P45379. IANBD-labeled cardiac RTF, Ca2+ fluorescence. inhibition, % at 7.15 µM. 340,000 compounds, 0.12% hits. AID 493244;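 active = inhibition above the mean inhibition of all tested compounds plus 3 SD, cut at about 17% in these data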;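 also: assay run at fixed EC70 calcium of 1.6 mM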
Efflux pump mplx – inhibitors of Candida antifungal efflux pumps expressed in yeast. S. cerevisiae Candida pump triplex, Nile Red efflux. inhibition, % at 10 µM. 330,000 compounds, 0.44% hits. AID 485275;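 active = plate passing quality check with inhibition over a set limit, or well fluorescence over plate mean plus 4 SD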;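 also: Nile Red retained in pooled yeast measured as flow cytometry median fluorescence; 0% = buffer negative control and 100% = Enniatin B positive control; higher means more Nile Red kept so more efflux inhibition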
UCH37 DUB inh – inhibitors of human deubiquitinating enzyme UCH37. purified proteasome/UCH37, Ub-AMC cleavage fluorescence. inhibition, % (concentration not given with the values). 330,000 compounds, 0.33% hits. AID 588478;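 active = mean inhibition over replicate wells above about 20%, limit read from the data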;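 also: 0% = compound-free wells with enzyme and 100% = wells lacking proteasome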
Target sequence (Q9Y5K5 whole entry, looked up): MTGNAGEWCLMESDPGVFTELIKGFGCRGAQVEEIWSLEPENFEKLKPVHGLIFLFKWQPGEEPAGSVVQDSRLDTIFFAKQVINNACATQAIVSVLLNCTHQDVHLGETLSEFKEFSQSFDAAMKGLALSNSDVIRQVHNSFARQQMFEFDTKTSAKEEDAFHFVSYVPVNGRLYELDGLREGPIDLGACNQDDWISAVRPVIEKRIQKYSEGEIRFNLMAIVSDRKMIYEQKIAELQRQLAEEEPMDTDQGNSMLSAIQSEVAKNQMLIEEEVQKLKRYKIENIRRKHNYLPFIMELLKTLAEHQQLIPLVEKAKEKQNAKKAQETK
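Assay system: Proteasome-bound UCH37. Buffer or medium: pH 7.4 Tris-HCl (50 mM) with ovalbumin, ATP-MgCl2, DTT. Incubation: 30 min preincubation with enzyme, 25 min cleavage at room temperature. Measured by: fluorescence, ex 355 nm, em 460 nm. Read-out basis: percent inhibition. Control set: wells without proteasome as full block, compound-free enzyme plus substrate as uninhibited.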
SUMO Mot1 rescue – blocks SUMOylation pathway, rescuing yeast Mot1-301 growth. 320,000 compounds, 1% hits. S. cerevisiae Mot1-301 growth rescue, ATP luminescence, 38.5C; percent above DMSO median, 100 means doubled. growth rescue, % at 18.8 µM;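 active = every valid replicate shows activation above 250% relative to neutral control wells; inactive = the rest, any valid replicate at or below 250%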;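 also: OY570 slx delta 5 strain wells were the positive control but not used for scaling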
AlphaScreen ctr – counter-screen for ARNT/TACC3 inhibitors: AlphaScreen artifacts | His-ARNT PASB-GST AlphaScreen artifact counter-screen, luminescence | 1,200 compounds, 50% hits | shares compounds with ARNT-TACC3 inh | AC50, µM (titrated, usually from 68 µM), inactives show at the top dose activity change, negative = signal decrease;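 active = every separate test run was called active for a drop in luminescence, with AC50 within twice the top valid dose, actives reach about 71 µM in these data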
Numbers without * were called inactive; i = inactive; / = no result given; + = active, no number; [ ] = dose if it differs, or a comment. Rows were chosen to be rich in hits. Some 2.1% of all compounds tested hit in one or more screens of this group.

SMILES	cardiac RTF act	ARNT-TACC3 inh	RTF Ca sens inh	Efflux pump mplx	UCH37 DUB inh	SUMO Mot1 rescue	AlphaScreen ctr
O=C(Nc1ccc(Cl)cc1F)C1CC1c1ccccc1 (centres undefined)	0	-3	7	0	0	28	/
COc1ccc(C(=NO)C(=NO)c2ccc(OC)cc2)cc1	/	/	/	/	2	/	/
Cc1ccccc1C=NNc1nc2ccccc2c(=O)n1O	/	/	/	/	3	/	/
C=CCOc1c(Br)cc(C=NO)cc1OCC	/	/	/	/	2	/	/
CS(=O)(=O)c1ccccc1-c1nnc(NC(=O)c2ccc3ncsc3c2)o1	12	50*	-19	0	8	10	-38%
CC1CCCC(C)N1C(=O)COC(=O)c1ccc([N+](=O)[O-])o1 (centres undefined)	3	30*	-2	0	18	0	-17%
COc1ccc(C=NNc2nc(Nc3ccccc3)nc(N3CCCC3)n2)cc1[N+](=O)[O-]	/	/	/	/	5	/	/
COc1ccc(CC(=O)O)cc1O	-5	2	5	/	0	4	/
Cc1ccc(CNC(=O)c2cc(-c3ccccc3)on2)cc1	/	/	/	/	/	/	2%[38 µM]
Nc1ncnc(Oc2cccc3cccnc23)c1[N+](=O)[O-]	4	51*	-13	0	6	0	-29%
C[C@@H]1CN([C@@H](C)CO)C(=O)c2cc(NC(=O)CCN3CCOCC3)ccc2O[C@@H]1CN(C)Cc1ccncc1	/	51*	/	/	/	/	-7%[38 µM]
COc1cc(C(=O)NCc2nnc(SCC(=O)Nc3cc(C)on3)o2)cc(OC)c1OC	1	3	1	0	2	8	/
Cc1cc(/C([O-])=C(/C(=S)Nc2ccc(F)cc2)[n+]2ccccc2)c(C)n1Cc1ccccc1Cl	-7	2	8	0	/	/	/
S=c1[nH]nc(-c2cc3c(s2)-c2ccccc2CC3)o1	-7	70*	2	0	i	168	-21%
O=C(CN1CCCCCCC1)N/N=C/c1ccc(F)c(F)c1	15	55*	-16	-6	/	0	-5%
O=C(Nc1ccccc1C(=O)Nc1ccccc1C(=O)O)c1ccccc1	-7	74*	-2	0	3	33	26µM*
Cc1cccc(C(=O)Nc2nnc(-c3cccnc3)o2)c1	1	59*	-2	1	3	11	-35%
CCc1ccc(NC(=O)c2cc(C)no2)cc1	-1	7	-3	0	6	-3	/
CCCCCc1cc(=O)oc2c(C(CCN(CC)CC)c3ccc(N(C)C)cc3)c(OC)cc(OC)c12 (centres undefined)	-4	50*	4	0	2	-38	12µM*
COc1cc(C=NN=C2SCC(=O)N2c2ccc(O)cc2)ccc1O	/	/	/	/	4	/	/
CCOc1ccc(C2C(C#N)=C(N)SC(N)=C2C#N)cc1OC	/	/	/	0	/	-8	/
CO[C@H]1CN(C)C(=O)c2cc(NS(=O)(=O)CC(F)(F)F)ccc2OC[C@H](C)N(Cc2cccnc2)C[C@@H]1C	/	+	/	/	/	/	-5%[42 µM]
CS(=O)(=O)N(CC(=O)NN=Cc1ccccc1C(=O)O)c1cccc(Cl)c1Cl	/	/	/	/	3	/	/
COc1ccc2nc(C=NNC(=O)[C@H](CCSC)NC(=O)OC(C)(C)C)ccc2c1	/	/	/	/	-304	/	/
c1ccc(CCNc2nc(-c3ccccn3)nnc2-c2ccccc2)cc1	/	/	/	/	/	/	2.5µM*
SMILES	cardiac RTF act	ARNT-TACC3 inh	RTF Ca sens inh	Efflux pump mplx	UCH37 DUB inh	SUMO Mot1 rescue	AlphaScreen ctr
Cc1nc2ccccc2n1CC(=O)c1ccc(O)c(O)c1	-5	57*	2	0	1	-8	1%
CSc1nc(N(C)NC(=O)c2ccccc2)c2ccccc2n1	-5	-8	9	0	3	162	/
CCNC(=S)NN=Cc1cn(Cc2ccccc2F)c2ccccc12	/	/	/	/	9	/	/
Cc1nnc(N/N=C/c2ccc(-c3ccc(Br)cc3)o2)n1N	-3	51*	-9	0	/	/	-29%
CCNc1c([N+](=O)[O-])ncn1C	2	-2	0	0	7	9	/
Cc1cc(C)n(S(=O)(=O)c2ccc(Cl)cc2)n1	3	+	-2	0	-1	6	2%
c1ccc(CNc2nc(-c3ccccn3)nnc2-c2ccccc2)cc1	/	/	/	/	/	/	0.79µM*
O=S1(=O)CCC(=NNc2ccccn2)c2cc(F)ccc21	/	/	/	/	11	/	/
O=C(N[C@@H]1CC[C@H](CCn2cc(-c3ccccn3)nn2)O[C@@H]1CO)c1ccncc1	/	66*	/	/	/	/	33µM*
Nc1nc(CN2CCN(Cc3ccccc3)CC2)nc(Nc2ccc3c(c2)OCCO3)n1	-2	60*	-9	0	5	-6	-24%
COc1ccc(-c2cnc3c(c2)C(=O)N([C@H](C)CO)C[C@@H](C)[C@H](CN(C)Cc2cccnc2)O3)cc1	/	108*	/	/	/	/	-3%[38 µM]
O=C(C1CCC(CNS(=O)(=O)c2cccc3cccnc23)CC1)N1CCCC1 (centres undefined)	6	-8	-9	0	4	260	/
COc1ccc(/C=C2/SC(=S)N(CC(=O)O)C2=O)cc1OCc1ccc(Cl)cc1	-3	4	-2	0	18	150	/
O=C(NCCCCO)c1cc(-c2ccccc2)on1	/	/	/	/	/	/	-5%[38 µM]
COc1cccc(C=NNC(=O)CNC(=O)c2ccco2)c1O	/	/	/	/	4	/	/
O=C(Nc1nnc(C2CC2)o1)c1ccc(S(=O)(=O)N2CCCCC2)cc1	5	51*	9	0	-2	-2	-38%
COc1ccc(S(=O)(=O)Nc2ccc3c(c2)C(=O)N([C@H](C)CO)C[C@H](C)[C@H](CN(C)S(=O)(=O)c2ccc(C)cc2)O3)cc1	/	52*	/	/	/	/	-21%[38 µM]
N[C@H]1CC[C@@H](CCn2cc(-c3ccccn3)nn2)O[C@H]1CO	/	75*	/	/	/	/	6µM*
COc1ccc(-c2cc(NCc3ccccn3)n3ncnc3n2)cc1	-4	52*	-4	0	/	-10	-1%
C[C@@H]1CN([C@@H](C)CO)C(=O)c2cc(NC(=O)C3CC3)ccc2O[C@H]1CN(C)C(=O)Nc1ccc(F)cc1	/	55*	/	/	/	/	-5%[42 µM]
Cc1cc(C)nc(SCC(=O)NN=Cc2cc(C)n(-c3ccccc3C)c2C)n1	/	/	/	/	1	/	/
O=C(NN=Cc1cccs1)c1cc(-c2cccc3ccccc23)n[nH]1	/	/	/	/	4	/	/
O=C(NN=C(c1ccccc1)c1ccccn1)c1ccccc1	2	57*	0	0	/	18	-21%
O=C(CCCC(=O)N/N=C\c1ccccn1)N/N=C\c1ccccn1	-6	15	3	0	/	-17	/
O=C(C[C@@H]1CC[C@H](NC(=O)CN2CCOCC2)[C@H](CO)O1)NCCc1ccncc1	/	57*	/	/	/	/	6%[38 µM]
CCN(CC(=O)NCc1cccs1)CC(=O)Nc1cccc(S(N)(=O)=O)c1	1	26*	-9	0	2	/	3%

Screening data deposited in PubChem BioAssay by several laboratories.
